Source: PMC7703390 (Journal of Pharmaceutical and Biomedical Analysis, 2020)

Tests used:
[1] = target: human serum albumin (HSA) (Homo sapiens, UniProt P02768); assay: Binding of nucleotides to human serum albumin by native ESI-FT-ICR MS
Procedure, shortened: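 Commercial HSA buffer-exchanged five times into 10 mM NH4Ac (pH 6.0) on a 30k membrane filter. Purified HSA (3 μM) mixed with varying nucleotide concentrations in 10 mM NH4Ac and infused at 5 μL∙min−1 in native positive-mode ESI-FT-ICR MS, m/z 1000–5000, 200 scans combined. Free HSA to complex intensity ratios taken from deconvoluted 17+ to 19+ charge states; KD by nonlinear regression.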

[2] = Degradation in liver homogenate on ice and at room temperature; type: in vitro ADME, mouse; settings: both on ice and at room temperature; Fig. 4a

Sequence of human serum albumin (HSA) (P02768 25-609): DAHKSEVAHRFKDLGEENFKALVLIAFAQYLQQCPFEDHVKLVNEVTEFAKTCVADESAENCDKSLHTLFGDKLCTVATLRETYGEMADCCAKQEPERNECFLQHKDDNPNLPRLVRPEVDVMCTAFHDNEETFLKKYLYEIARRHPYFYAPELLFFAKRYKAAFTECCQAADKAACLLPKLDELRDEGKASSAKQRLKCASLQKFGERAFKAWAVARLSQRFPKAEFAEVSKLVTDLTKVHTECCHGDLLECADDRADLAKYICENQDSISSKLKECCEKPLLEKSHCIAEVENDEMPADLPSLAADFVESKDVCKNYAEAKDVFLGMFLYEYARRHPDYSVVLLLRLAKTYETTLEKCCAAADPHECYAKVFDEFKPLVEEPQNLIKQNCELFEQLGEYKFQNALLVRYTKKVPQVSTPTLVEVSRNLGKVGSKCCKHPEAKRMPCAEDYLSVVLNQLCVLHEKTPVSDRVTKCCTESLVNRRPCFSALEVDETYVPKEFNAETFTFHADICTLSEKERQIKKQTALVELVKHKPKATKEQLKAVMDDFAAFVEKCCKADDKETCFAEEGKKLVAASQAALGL

**Q.** With Nc1ncnc2c1ncn2[C@@H]1O[C@H](COP(=O)(O)OP(=O)(O)OP(=O)(O)O)[C@@H](O)[C@H]1O [ATP, Adenosine triphosphate] as the compound, how does the Kd [1] read?
**A.** 0.471 ± 0.0238 µM

**Q.** Which “degradation in bio-sample without stabilizer” value [2] does the source give for CCC(CC)COC(=O)[C@H](C)N[P@](=O)(OC[C@H]1O[C@@](C#N)(c2ccc3c(N)ncnn23)[C@H](O)[C@@H]1O)Oc1ccccc1 [RDV, Remdesivir] here?
**A.** almost completely degraded in 5 min

**Q.** Which Kd [1] does the source give for O=c1ccn([C@@H]2O[C@H](COP(=O)(O)OP(=O)(O)OP(=O)(O)O)[C@@H](O)[C@H]2O)c(=O)[nH]1 [UTP, uridine triphosphate] here?
**A.** 6.79 ± 0.333 µM
